TLR9-MyD88 inh: blocks human TLR9 binding to MyD88; Q9NR96+Q99836; CHO BLA complementation TLR9-MyD88, CCF4 FRET ratio; inhibition, % at 4.98 µM; 340,000 compounds, 0.21% hits;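 active = inhibition above the mean over all tested compounds plus 3 SD, cut at about 21% in these data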
Target sequence (Q99836 whole entry, looked up): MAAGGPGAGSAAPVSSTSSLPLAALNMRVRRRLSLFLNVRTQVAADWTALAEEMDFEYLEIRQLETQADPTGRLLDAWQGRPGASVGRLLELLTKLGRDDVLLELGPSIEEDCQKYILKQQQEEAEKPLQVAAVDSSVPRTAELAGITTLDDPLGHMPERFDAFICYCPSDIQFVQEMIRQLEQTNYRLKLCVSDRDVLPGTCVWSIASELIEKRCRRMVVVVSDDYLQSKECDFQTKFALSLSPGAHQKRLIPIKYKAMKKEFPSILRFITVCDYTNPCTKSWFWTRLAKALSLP
Target sequence (Q9NR96 whole entry, looked up): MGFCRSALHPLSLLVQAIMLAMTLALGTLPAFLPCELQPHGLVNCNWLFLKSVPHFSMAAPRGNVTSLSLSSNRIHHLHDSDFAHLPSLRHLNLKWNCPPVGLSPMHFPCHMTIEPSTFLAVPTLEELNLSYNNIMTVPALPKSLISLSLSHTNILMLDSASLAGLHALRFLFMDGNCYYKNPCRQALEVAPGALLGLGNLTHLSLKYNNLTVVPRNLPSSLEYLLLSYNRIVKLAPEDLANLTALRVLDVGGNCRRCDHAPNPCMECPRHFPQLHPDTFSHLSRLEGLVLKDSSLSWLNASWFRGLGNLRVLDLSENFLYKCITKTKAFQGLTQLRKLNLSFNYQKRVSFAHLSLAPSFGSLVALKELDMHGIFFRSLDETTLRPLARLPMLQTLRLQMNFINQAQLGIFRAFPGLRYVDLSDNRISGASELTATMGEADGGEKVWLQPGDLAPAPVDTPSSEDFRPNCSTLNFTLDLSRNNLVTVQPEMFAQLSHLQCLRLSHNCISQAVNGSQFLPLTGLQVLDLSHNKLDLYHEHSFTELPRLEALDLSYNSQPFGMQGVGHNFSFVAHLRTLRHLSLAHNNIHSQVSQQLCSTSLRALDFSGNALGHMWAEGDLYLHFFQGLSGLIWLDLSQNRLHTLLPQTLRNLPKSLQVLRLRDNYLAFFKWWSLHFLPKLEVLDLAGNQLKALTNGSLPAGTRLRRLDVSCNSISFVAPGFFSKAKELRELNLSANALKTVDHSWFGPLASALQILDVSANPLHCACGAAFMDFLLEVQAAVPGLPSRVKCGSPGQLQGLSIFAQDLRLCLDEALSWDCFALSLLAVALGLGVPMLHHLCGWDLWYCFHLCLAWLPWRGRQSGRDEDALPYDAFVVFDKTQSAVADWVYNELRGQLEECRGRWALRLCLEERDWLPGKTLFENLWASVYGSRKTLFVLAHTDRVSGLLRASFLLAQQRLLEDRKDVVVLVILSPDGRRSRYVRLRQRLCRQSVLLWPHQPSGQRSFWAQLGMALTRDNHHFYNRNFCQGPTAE
MC4R antag cAMP: antagonists of human melanocortin 4 receptor (MC4R); P32245; MC4R-expressing cells, MTII-stimulated cAMP, LANCE TR-FRET; inhibition, % at 6.5 µM; 360,000 compounds, 0.48% hits;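 active = inhibition above its plate's cutoff, the mean of tested wells on that plate plus 3 SD, cut at about 29% in these data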
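Assay system: human MC4R-expressing U2OS cells; reagent: Melanotan II stimulation of cells; dosing: 6.5 µM single dose; timing: compound 30 min, challenge 1 h, detection 1 h; signal: TR-FRET cAMP assay; replicates: one well per compound, no replicates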
MC4R barr agon: agonists of human melanocortin 4 receptor (MC4R) beta-arrestin; 360,000 compounds, 0.98% hits; U2OS MC4R beta-arrestin complementation, luminescence; percent of melanotan II response, DMSO zero; P32245; activation, % at 8.9 µM;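 active = activation above a per-plate cutoff, the mean activation of sample wells on that plate plus 3 SD, cut at about 8% in these data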
NOD2-RIPK2 inh: inhibitors of human NOD2-RIPK2 interaction; CHO BLA complementation NOD2-RIPK2, CCF4 ratio; inhibition, % at 4.98 µM; 360,000 compounds, 0.38% hits; in the data active = inhibition above about 21%
TLR4-MyD88 BLA: inhibitors of human TLR4-MyD88 binding. O00206+Q99836. inhibition, % at 8.4 µM. HeLa CL3-4 TLR4/MyD88 BLA complementation, FRET ratio. 200,000 compounds, 0.18% hits; in the data active = inhibition above about 25%
cAMP nonselect: U2OS forskolin cAMP inhibition counter-screen. shares compounds with MC4R antag cAMP. AID 602193. inhibition, % at 6.5 µM. parental U2OS, LANCE TR-FRET. 1,600 compounds, 26% hits;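 active = mean inhibition over triplicates above the low-control well mean plus 3 SD, set per campaign, cut at about 13% in these data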;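 note: signal is single emission at 671 nm which falls as cellular cAMP rises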
MC4R cAMP antag: human MC4R cAMP antagonism confirmation. shares compounds with MC4R antag cAMP. MC4R-expressing cells, MTII-stimulated cAMP, TR-FRET. inhibition, % at 6.5 µM. 1,600 compounds, 27% hits. AID 602195; in the data active = inhibition above about 29%
Each line names hits and unclear results; the compound was inactive in the other large screens (follow-up assays come after a bar, where shown). Rows were chosen to be rich in hits. Some 1.8% of all compounds tested hit in one or more screens of this group.

Cc1ccc2oc(-c3ccc(NC(=O)c4ccc5c(c4)OCO5)cc3)nc2c1	none
COc1ccc(N2CCN(C(c3cccs3)C(C)NC(=O)c3ccc4c(c3)OCO4)CC2)cc1 (centres undefined)	MC4R antag cAMP 34 | cAMP nonselect inactive | MC4R cAMP antag inactive
O=C(CN1C(=O)C2CC=CCC2C1=O)NCc1cccs1 (centres undefined)	MC4R antag cAMP 31 | cAMP nonselect inactive | MC4R cAMP antag inactive
CCOC(=O)CC(NC(=O)Cn1nnc(-c2ccccc2F)n1)c1ccc(OC)cc1 (centres undefined)	MC4R antag cAMP 30 | cAMP nonselect inactive | MC4R cAMP antag inactive
CCOc1cc(/C=C2\C(=O)N(c3cccc(C(F)(F)F)c3)C(=O)c3ccccc32)ccc1O	none
Cc1cc(C)n(-c2nnc(Cl)c3ccccc23)n1	MC4R antag cAMP 37 | cAMP nonselect 30 | MC4R cAMP antag 46
O=C(/C=C/c1ccc(Cl)c([N+](=O)[O-])c1)Nc1cccc(NC(=O)c2ccco2)c1	MC4R antag cAMP 45 | cAMP nonselect 53 | MC4R cAMP antag 57
COc1ccccc1NC(=O)CSc1nnnn1C1CCCCC1	MC4R antag cAMP 30 (no result: TLR4-MyD88 BLA) | cAMP nonselect inactive | MC4R cAMP antag inactive
COCCN(CCOC)S(=O)(=O)c1ccc(C(=O)Nc2ccc(S(=O)(=O)Nc3nccc(C)n3)cc2)cc1	MC4R antag cAMP 30 | cAMP nonselect inactive | MC4R cAMP antag inactive
C/C(=N/NC(=O)CN(c1ccccc1)S(=O)(=O)c1ccccc1)c1ccccc1O	MC4R antag cAMP 30 (no result: TLR4-MyD88 BLA) | cAMP nonselect inactive | MC4R cAMP antag inactive
Cc1ccccc1C(=O)NCCCNC(=O)c1cnccn1	none (no result: TLR4-MyD88 BLA)
CCOc1ccc(-n2nc3c(=S)[nH]nc(C)c3c2C)cc1	MC4R antag cAMP 92.0 | cAMP nonselect 55.4 | MC4R cAMP antag 106.9
O=C(Nc1cccc([N+](=O)[O-])c1)c1ccc2c(c1)C(=O)N(c1ccccn1)C2=O	MC4R antag cAMP 35 (no result: TLR4-MyD88 BLA) | cAMP nonselect inactive | MC4R cAMP antag inactive
O=c1c(Cl)c(N2CCN(c3ccc(F)cc3)CC2)cnn1C12CC3CC(CC(C3)C1)C2	MC4R antag cAMP 29 | cAMP nonselect inactive | MC4R cAMP antag inactive
Cc1ccc(Sc2cnc(N)nc2C)cc1	MC4R antag cAMP 37 | cAMP nonselect inactive | MC4R cAMP antag inactive
COc1cccc(N2CCN(C(=O)c3cccc(NC4=NC5CS(=O)(=O)CC5S4)c3)CC2)c1 (centres undefined)	none (no result: TLR4-MyD88 BLA)
Cc1csc(NC(=O)c2ccc(Cl)nc2)n1	MC4R antag cAMP 29 (no result: TLR4-MyD88 BLA) | cAMP nonselect inactive | MC4R cAMP antag inactive
O=C(CNC(=O)c1ccc(Br)cc1)NCC(=O)OCC(=O)c1ccccc1	MC4R antag cAMP 42 | cAMP nonselect 14 | MC4R cAMP antag inactive
CCCCn1c(=O)[nH]c(=O)c2c1nc(-c1ccccn1)n2CC	none (no result: TLR4-MyD88 BLA)
CC(=O)Oc1ccc(Cn2c(C)c(C(=O)NCc3ccc4c(c3)OCCO4)sc2=O)cc1	none (no result: TLR9-MyD88 inh, TLR4-MyD88 BLA)
O=Cc1ccc(-c2ccccc2C(=O)O)o1	none
COc1ccc(N2CCN(C(CNC(=O)C(=O)NCc3ccc4c(c3)OCO4)c3ccco3)CC2)cc1 (centres undefined)	MC4R antag cAMP 29 | cAMP nonselect inactive | MC4R cAMP antag inactive
CCOC(=O)c1sc(=S)[nH]c1C	MC4R antag cAMP 43 (no result: TLR4-MyD88 BLA) | cAMP nonselect inactive | MC4R cAMP antag 31
CC(=O)Nc1cccc(N(C)S(C)(=O)=O)c1	none
COC(=O)Cc1ccc(NC(=S)Nc2ccc(N3CCOCC3)cc2)cc1	none
CCOC(=O)c1cc(-c2ccccc2)sc1NC(=O)COC(=O)c1ccc(Cl)c(S(N)(=O)=O)c1	MC4R antag cAMP 29 | cAMP nonselect inactive | MC4R cAMP antag inactive
Cc1ccc(C(=O)NCC2CCCO2)cc1S(=O)(=O)N1CCCCC1 (centres undefined)	none (no result: TLR4-MyD88 BLA)
O=C(/C=C/c1ccc(-c2ccccc2[N+](=O)[O-])o1)c1ccccc1	MC4R antag cAMP 30 | cAMP nonselect inactive | MC4R cAMP antag inactive
O=C(COc1ccc(Cl)cc1)NCc1ccc(F)cc1	none (no result: TLR4-MyD88 BLA)
COc1cccc(CNC(=O)c2cc(=O)[nH]c3ccc(S(=O)(=O)N4CCOCC4)cc23)c1	none (no result: TLR4-MyD88 BLA)
Oc1ccc(C(c2nnnn2CCc2ccccc2)N2CCN(c3nc4ccccc4s3)CC2)cc1 (centres undefined)	MC4R antag cAMP 31 (no result: TLR4-MyD88 BLA) | cAMP nonselect inactive | MC4R cAMP antag inactive
Cc1ccsc1C(=O)OCC(=O)Nc1ccc(Cl)cc1C(F)(F)F	none
Cc1nnc(NC(=O)c2sc3ccccc3c2Cl)s1	none
COc1ccc(/C=N/NC(=O)CCn2c3ccccc3c3ccccc32)cc1OC	MC4R antag cAMP 29 | cAMP nonselect inactive | MC4R cAMP antag inactive
COC(=O)CCN1CCC2CC1c1cc(-c3cccc(C)c3)ccc12 (centres undefined)	none (no result: TLR4-MyD88 BLA)
CCOC(=O)c1c(-c2ccccc2)csc1NC(=O)COc1ccc2c(C)cc(=O)oc2c1	MC4R antag cAMP 30 | cAMP nonselect inactive | MC4R cAMP antag inactive
COC(=O)c1c(NC(=O)C2COc3ccccc3O2)sc2c1CCN(C(=O)OC)C2 (centres undefined)	MC4R antag cAMP 31 (no result: TLR4-MyD88 BLA) | cAMP nonselect inactive | MC4R cAMP antag inactive
CCCN(CC(=O)Nc1ccccc1C)CC(=O)Nc1ccc(Br)cc1F	MC4R antag cAMP 29 (no result: TLR4-MyD88 BLA) | cAMP nonselect inactive | MC4R cAMP antag inactive
CCOc1cc(C(=O)Nc2ccc(C(=O)NCCN(CC)CC)cc2)ccc1OCC(=O)N1CCOCC1	none (no result: TLR4-MyD88 BLA)
O=C(Nc1oc2ccccc2c(=O)c1-c1ccc(Br)cc1)c1ccco1	none (no result: TLR4-MyD88 BLA)
CCn1c(CC(=O)Nc2ccc(F)cc2)nnc1SCC(=O)Nc1nnc(C)s1	MC4R antag cAMP 30 (no result: TLR4-MyD88 BLA) | cAMP nonselect inactive | MC4R cAMP antag inactive
O=C(c1ccc(Cl)cc1)C(CN1CCCC1)c1ccccc1 (centres undefined)	MC4R antag cAMP 31 (no result: TLR4-MyD88 BLA) | cAMP nonselect inactive | MC4R cAMP antag inactive
COc1ccc(CC(N)c2csc(NC(=O)Nc3ccc(OC)cc3)n2)cc1 (centres undefined)	none (no result: TLR9-MyD88 inh, TLR4-MyD88 BLA)
O=C(CS(=O)(=O)c1ccccc1)Nc1nnc(C(F)(F)F)s1	MC4R antag cAMP 32 (no result: TLR4-MyD88 BLA) | cAMP nonselect inactive | MC4R cAMP antag inactive
CC1CCCCC12NC(=O)N(CC(=O)OCC(=O)NC(=O)c1ccccc1)C2=O (centres undefined)	none (no result: TLR4-MyD88 BLA)
CN1CCN(CCCNC(=O)c2ccc(/C=C3\Oc4ccccc4N(Cc4ccccc4F)C3=O)cc2)CC1	none (no result: TLR4-MyD88 BLA)
Cc1ccc(S(=O)(=O)Nc2nc(C)cc(NN)n2)cc1	MC4R antag cAMP 29 (no result: TLR4-MyD88 BLA) | cAMP nonselect inactive | MC4R cAMP antag inactive
O=C(OC1CCOC1=O)c1cc(-c2ccc(Cl)cc2)nc2ccccc12 (centres undefined)	MC4R antag cAMP 35 | cAMP nonselect 17 | MC4R cAMP antag inactive
CCOc1ccccc1NC(=O)COC(=O)C(CC(C)C)N1C(=O)C2CC=CCC2C1=O (centres undefined)	none

Compound activity from PubChem BioAssay.
